In ChEMBL document CHEMBL1142556, “cis-parthenolid-9-one from Anvillea garcinii” (2000):
In brackets after ≈: the same amount, converted by molar mass.

Assays:
[1] = Cytotoxicity against human leukemia cells; type: functional, Leukemia cell; settings: for EC50: Homo sapiens, Leukemia cell, read-out: ED50 (the source's name)
How it was run: (§1)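 Tested in vitro by the National Cancer Institute screen. Values are averages over each cell-line subpanel. Potency is reported two ways: C50, the half-maximal effective dose in μmol/L, and ED50, the dose that inhibits net cell growth to 50% of control growth in μg/mL.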

[2] = Cytotoxicity against human lung cancer cells; type: functional, Cancer cell lines; settings: for EC50: Homo sapiens, Cancer cell lines, read-out: ED50 (the source's name); how it was run: as §1
[3] = Cytotoxicity against human colon cancer cells; type: functional, Cancer cell lines; settings: for EC50: Homo sapiens, Cancer cell lines, read-out: ED50 (the source's name); how it was run: as §1
[4] = Cytotoxicity against human central nervous system cancer cells; type: functional, Cancer cell lines; settings: for EC50: Homo sapiens, Cancer cell lines, read-out: ED50 (the source's name); how it was run: as §1
[5] = Cytotoxicity against human melanoma cells; type: functional, Melanoma cell; settings: for EC50: Homo sapiens, Melanoma cell, read-out: ED50 (the source's name); how it was run: as §1
[6] = Cytotoxicity against human ovarian cancer cells; type: functional, Cancer cell lines; settings: for EC50: Homo sapiens, Cancer cell lines, read-out: ED50 (the source's name); how it was run: as §1
[7] = Cytotoxicity against human renal cancer cells; type: functional, Cancer cell lines; settings: for EC50: Homo sapiens, Cancer cell lines, read-out: ED50 (the source's name); how it was run: as §1
[8] = Cytotoxicity against human prostate cancer cells; type: functional, Cancer cell lines; settings: for EC50: Homo sapiens, Cancer cell lines, read-out: ED50 (the source's name); how it was run: as §1
[9] = Cytotoxicity against human breast cancer cells; type: functional, Cancer cell lines; settings: for EC50: Homo sapiens, Cancer cell lines, read-out: ED50 (the source's name); how it was run: as §1

Structure (SMILES)	C50 [1] [µmol/L]	EC50 [1] [mg/L]	C50 [2] [µmol/L]	EC50 [2] [mg/L]	C50 [3] [µmol/L]	EC50 [3] [mg/L]	C50 [4] [µmol/L]	EC50 [4] [mg/L]	C50 [5] [µmol/L]	EC50 [5] [mg/L]	C50 [6] [µmol/L]	EC50 [6] [mg/L]	C50 [7] [µmol/L]	EC50 [7] [mg/L]	C50 [8] [µmol/L]	EC50 [8] [mg/L]	C50 [9] [µmol/L]	EC50 [9] [mg/L]
C=C1C(=O)O[C@H]2[C@H]1CC(=O)/C(C)=C/CC[C@@]1(C)O[C@@H]21	0.08	0.02 (≈ 0.0762 µM)	1.8	0.47 (≈ 1.79 µM)	0.32	0.08 (≈ 0.305 µM)	2.9	0.76 (≈ 2.9 µM)	0.57	0.15 (≈ 0.572 µM)	1.4	0.37 (≈ 1.41 µM)	0.41	0.11 (≈ 0.419 µM)	2.2	0.57 (≈ 2.17 µM)	0.6	0.16 (≈ 0.61 µM)
C=C1C(=O)O[C@H]2[C@H]1CC(=O)/C(C)=C\CC[C@@]1(C)O[C@@H]21	1.94	0.51 (≈ 1.94 µM)	13.4	3.51 (≈ 13.4 µM)	7.3	1.91 (≈ 7.28 µM)	17.1	4.47 (≈ 17 µM)	10.6	2.77 (≈ 10.6 µM)	11.9	3.13 (≈ 11.9 µM)	8.05	2.11 (≈ 8.04 µM)	14.4	3.77 (≈ 14.4 µM)	9.81	2.57 (≈ 9.8 µM)
